Experimental findings from ChEMBL document CHEMBL1156077, “Piperazinyl-glutamate-pyrimidines as potent P2Y12 antagonists for inhibition of platelet aggregation” (Bioorg Med Chem Lett, 2009) are described below.

SMILES strings stand for the structures.

For experiment [1], the target named is T1, P2Y purinoceptor 12 (Homo sapiens, UniProt Q9H244). As to the kind of experiment: Binding affinity at human recombinant P2Y12 receptor expressed in CHO cells by radioligand binding assay. Type of experiment: cell-based. In a few lines: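 Washed membranes from CHO cells transfected with synthetic human P2Y12 gene. Compounds as 7-point threefold dilutions, triplicate, 1 h at room temperature. Nonspecific binding defined with 300 nM 2-MeSADP. Filtered, washed with ice-cold Tris pH 7.4. Single-site fit; IC50 converted to Ki by Cheng–Prusoff, geometric mean of n≥2.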

The target in experiment [2] is T1, P2Y purinoceptor 12. As to the kind of experiment: Ratio of compound IC50 to thienopyrimidine IC50 for P2Y12 receptor in human platelet rich plasma assessed as inhibition of ADP-induced platelet aggregation by light transmission aggregometry. The gist of the method:
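Human platelet-rich plasma was pre-incubated 5 min at 37 °C with compound across seven concentrations (10 down to 0.156). Aggregation was started with ADP (20, final) and followed by light transmission at 626 nm for 15 min at 37 °C. Duplicate concentration-response data were read at the 15-min end-point. IC50 was divided by the IC50 of the thienopyrimidine reference run on the same plate.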

The target of experiment [3] is T1, P2Y purinoceptor 12. As to the kind of experiment: Ratio of compound IC50 to AZD-6140 IC50 for P2Y12 receptor in human platelet rich plasma assessed as inhibition of ADP-induced platelet aggregation by light transmission aggregometry. In a few lines:
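Human platelet-rich plasma was pre-incubated 5 min at 37 °C with compound across seven concentrations (10 down to 0.156). Aggregation was started with ADP (20, final) and followed by light transmission at 626 nm for 15 min at 37 °C. Duplicate concentration-response data were read at the 15-min end-point. IC50 was divided by the IC50 of AZD-6140 run on the same plate.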

Experiment [4] is described as follows: Selectivity for human P2Y12 receptor over P2Y13.
Experiment [5] can be described thus: Selectivity for human P2Y12 receptor over P2Y1.

T1 sequence (Q9H244 whole entry): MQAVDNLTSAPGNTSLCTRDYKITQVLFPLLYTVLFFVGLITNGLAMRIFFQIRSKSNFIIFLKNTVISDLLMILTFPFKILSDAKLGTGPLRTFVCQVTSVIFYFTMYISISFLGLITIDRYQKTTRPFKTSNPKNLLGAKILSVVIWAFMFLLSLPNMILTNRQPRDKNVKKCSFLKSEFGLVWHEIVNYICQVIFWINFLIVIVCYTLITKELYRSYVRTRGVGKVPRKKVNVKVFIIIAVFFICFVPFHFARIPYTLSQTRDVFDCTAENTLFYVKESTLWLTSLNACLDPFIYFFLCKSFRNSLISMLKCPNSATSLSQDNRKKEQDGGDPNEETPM

As a reminder, the Ki is the equilibrium dissociation constant of an inhibitor or competing ligand from its target. Turning to `CCCCCOC(=O)N1CCN(C(=O)[C@H](CCC(=O)O)NC(=O)c2cc(N3CCN(CC(=O)N4CCCC4)CC3)nc(-c3ccccc3)n2)CC1`, in experiment [1], the inhibition constant Ki is 2.1 nM. For the same compound, the Ratio IC50 in experiment [2] was 0.2; in experiment [3], 1.5. Besides, the fold change (FC) in experiment [4] and in experiment [5] was more than 340 each time.
For `CCCCCOC(=O)N1CCN(C(=O)[C@H](CCC(=O)O)NC(=O)c2cc(N3CCC(CC(=O)N4CCC4)CC3)nc(-c3ccccc3)n2)CC1`, the Ki in experiment [1] is 0.92 nM. Besides, the Ratio IC50 was 0.2 in experiment [2] and 1.1 in experiment [3]. The fold change (FC) in experiment [4] and in experiment [5] was more than 340 throughout.
In the case of `CCCCCOC(=O)N1CCN(C(=O)[C@H](CCC(=O)O)NC(=O)c2nc(-c3ccccc3)cc(N3CCN(C)CC3)n2)CC1`, in experiment [1], the Ki is 11 nM. The Ratio IC50 in experiment [2] turned out to be 1.8; in experiment [3] it was 8.1. In addition, the fold change (FC) in experiment [4] and in experiment [5] was more than 340 in each case.
`CCCCCOC(=O)N1CCN(C(=O)[C@H](CCC(=O)O)NC(=O)c2cc(N3CCC(CC(=O)N(CC)CC)CC3)nc(-c3ccccc3)n2)CC1`: the inhibition constant (Ki) in experiment [1] stood at 3.1 nM. In addition, the Ratio IC50 came to 0.6 in experiment [2] and 3.3 in experiment [3]. Moreover, the fold change (FC) in experiment [4] and in experiment [5] was more than 340 each time.
As to `CCCCCOC(=O)N1CCN(C(=O)[C@H](CCC(=O)O)NC(=O)c2cc(OCC3CCN(C)CC3)nc(-c3ccccc3)n2)CC1`, the Ki in experiment [1] is 5.7 nM. Moreover, the Ratio IC50 in experiment [2] was 0.5; in experiment [3] it was 3.7. Moreover, the fold change (FC) in experiment [4] and in experiment [5] was more than 340 each time.
With `CCCCCOC(=O)N1CCN(C(=O)[C@H](CCC(=O)O)NC(=O)c2cc(N3CCN(C)CC3)nc(-c3ccccc3)n2)CC1`, the Ki in experiment [1] came out at 2.7 nM. The Ratio IC50 amounted to 0.3 in experiment [2] and 1.3 in experiment [3]. The fold change (FC) in experiment [4] and in experiment [5] was more than 340 each time.
Take `CCCCCOC(=O)N1CCN(C(=O)[C@H](CCC(=O)O)NC(=O)c2cc(N3CCC(CCOC)CC3)nc(-c3ccccc3)n2)CC1`: the inhibitory constant (Ki) in experiment [1] worked out at 10.2 nM. For the same compound, the results for the Ratio IC50 in experiment [2] and in experiment [3] were 1.3 and 5.4, respectively. Besides, the fold change (FC) in experiment [4] and in experiment [5] was more than 340 throughout.
As for `CCCCCOC(=O)N1CCN(C(=O)[C@H](CCC(=O)O)NC(=O)c2cc(N3CCC(CC(=O)NC)CC3)nc(-c3ccccc3)n2)CC1`, the inhibition constant (Ki) in experiment [1] was 0.9 nM. The Ratio IC50 is 0.2 in experiment [2] and 1.2 in experiment [3]. Also, the fold change (FC) in experiment [4] and in experiment [5] was more than 340 each time.
`CCCCCOC(=O)N1CCN(C(=O)[C@H](CCC(=O)O)NC(=O)c2nc(-c3ccccc3)cc(N3CCN(CCOC)CC3)n2)CC1`: the inhibitory constant (Ki) in experiment [1] stood at 12 nM. Further, the values for the Ratio IC50 in experiment [2] and in experiment [3] were 1.6 and 8.3, respectively. For the same compound, the fold change (FC) in experiment [4] and in experiment [5] was more than 340 each time.
In the case of `CCCCCOC(=O)N1CCN(C(=O)[C@H](CCC(=O)O)NC(=O)c2nc(OCC3CCN(C)CC3)cc(-c3ccccc3)n2)CC1`, the Ki in experiment [1] turned out to be 12 nM. Also, the Ratio IC50 in experiment [2] came to 0.8; in experiment [3] it was 4.4. The fold change (FC) in experiment [4] and in experiment [5] was more than 340 throughout.
Consider `CCCCCOC(=O)N1CCN(C(=O)[C@H](CCC(=O)O)NC(=O)c2nc(-c3ccccc3)cc(N3CCN(C(N)=O)CC3)n2)CC1`, for which the inhibition constant (Ki) in experiment [1] was determined as 5.8 nM. Further, the Ratio IC50 in experiment [2] was 1; in experiment [3], 4.7. The fold change (FC) in experiment [4] and in experiment [5] was more than 340 in each case.
For `CCCCCOC(=O)N1CCN(C(=O)[C@H](CCC(=O)O)NC(=O)c2cc(N3CC(OCC)C3)nc(-c3ccccc3)n2)CC1`, in experiment [1], the Ki is 1.2 nM. The Ratio IC50 in experiment [2] turned out to be 1; in experiment [3] it was 3.4. Also, the fold change (FC) in experiment [4] and in experiment [5] was more than 340 throughout.
As for `CCCCCOC(=O)N1CCN(C(=O)[C@H](CCC(=O)O)NC(=O)c2cc(N3CCC(CC(=O)NCC)CC3)nc(-c3ccccc3)n2)CC1`, in experiment [1], the Ki was 0.67 nM. Further, the Ratio IC50 turned out to be 0.3 in experiment [2] and 1.6 in experiment [3]. The fold change (FC) in experiment [4] and in experiment [5] was more than 340 throughout.
For `CCCCCOC(=O)N1CCN(C(=O)[C@H](CCC(=O)O)NC(=O)c2cc(N3CCC(CCN)CC3)nc(-c3ccccc3)n2)CC1`, in experiment [1], the inhibition constant Ki worked out at 2.7 nM. Further, the Ratio IC50 in experiment [2] stood at 0.1; in experiment [3], 0.4. In addition, the fold change (FC) in experiment [4] and in experiment [5] was more than 340 throughout.
In the case of `CCCCCOC(=O)N1CCN(C(=O)[C@H](CCC(=O)O)NC(=O)c2cc(NCCOC)nc(-c3ccccc3)n2)CC1`, the inhibition constant (Ki) in experiment [1] is 1.2 nM. Besides, the figures for the Ratio IC50 in experiment [2] and in experiment [3] were 0.5 and 2.2, respectively. The fold change (FC) in experiment [4] and in experiment [5] was more than 340 in each case.
On to `CCCCCOC(=O)N1CCN(C(=O)[C@H](CCC(=O)O)NC(=O)c2nc(-c3ccccc3)cc(N3CCC(C(N)=O)CC3)n2)CC1`, for which the Ki in experiment [1] worked out at 3.5 nM. For the same compound, the Ratio IC50 is 0.4 in experiment [2] and 1.9 in experiment [3]. The fold change (FC) in experiment [4] and in experiment [5] was more than 340 each time.
In the case of `CCCCOC(=O)N1CCN(C(=O)[C@H](CCC(=O)O)NC(=O)c2cc(OCC3CCNCC3)nc(-c3ccccc3)n2)CC1`, the inhibitory constant (Ki) in experiment [1] amounted to 16 nM. For the same compound, the figures for the Ratio IC50 in experiment [2] and in experiment [3] were 0.3 and 1, respectively. Further, the fold change (FC) in experiment [4] and in experiment [5] was more than 340 throughout.
For `CCCCOC(=O)N1CCN(C(=O)[C@H](CCC(=O)O)NC(=O)c2cc(N3CCC(C(=O)N(CC)CC)CC3)nc(-c3ccccc3)n2)CC1`, the Ki in experiment [1] came to 0.79 nM. Besides, the Ratio IC50 in experiment [2] came to 0.1; in experiment [3], 0.6. For the same compound, the fold change (FC) in experiment [4] and in experiment [5] was more than 340 each time.
Take `CCCCCOC(=O)N1CCN(C(=O)[C@H](CCC(=O)O)NC(=O)c2nc(-c3ccccc3)cc(N3CCC(CNC)CC3)n2)CC1`: the inhibition constant Ki in experiment [1] was determined as 11 nM. For the same compound, the Ratio IC50 was found to be 0.4 in experiment [2] and 1 in experiment [3]. The fold change (FC) in experiment [4] and in experiment [5] was more than 340 in each case.
Take `CCCCCOC(=O)N1CCN(C(=O)[C@H](CCC(=O)O)NC(=O)c2cc(N3CCC(N4CCOCC4)CC3)nc(-c3ccccc3)n2)CC1`: the inhibition constant (Ki) in experiment [1] was determined as 2.9 nM. Moreover, the Ratio IC50 in experiment [2] was found to be 0.2; in experiment [3], 0.7. For the same compound, the fold change (FC) in experiment [4] and in experiment [5] was more than 340 in each case.
Regarding `CCCCOC(=O)N1CCN(C(=O)[C@H](CCC(=O)O)NC(=O)c2cc(OC3CCN(C(C)C)CC3)nc(-c3ccccc3)n2)CC1`, the Ki in experiment [1] came out at 19 nM. In addition, the Ratio IC50 turned out to be 0.8 in experiment [2] and 2.8 in experiment [3]. In addition, the fold change (FC) in experiment [4] and in experiment [5] was more than 340 throughout.
Consider `CCCCCOC(=O)N1CCN(C(=O)[C@H](CCC(=O)O)NC(=O)c2cc(N3CCC(CCN(C)C)CC3)nc(-c3ccccc3)n2)CC1`, for which the inhibition constant Ki in experiment [1] was 2.8 nM. Besides, the figures for the Ratio IC50 in experiment [2] and in experiment [3] were 0.1 and 0.4, respectively. The fold change (FC) in experiment [4] and in experiment [5] was more than 340 throughout.
